Test results reported in ChEMBL document CHEMBL4382192, “Discovery of a potent dual ALK and EGFR T790M inhibitor” (Eur J Med Chem, 2017).

How the values were obtained:
[1] = target: Serine/threonine-protein kinase 10 (Homo sapiens) (UniProt O94804); test: Binding affinity to wild-type human partial length LOK (E16 to V314 residues) expressed in bacterial expression system assessed as residual binding level at 1 uM by Kinomescan method relative to control
[2] = target: Serine/threonine-protein kinase RIO2 (Homo sapiens) (UniProt Q9BVS4); test: Binding affinity to wild-type human partial length RIOK2 (M1 to D313 residues) expressed in mammalian expression system assessed as residual binding level at 1 uM by Kinomescan method relative to control
[3] = target: Mitogen-activated protein kinase kinase kinase 15 (Homo sapiens) (UniProt Q6ZN16); test: Binding affinity to wild-type human partial length MAP3K15 (T625 to L932 residues) expressed in mammalian expression system assessed as residual binding level at 1 uM by Kinomescan method relative to control
[4] = test system: Tyrosine-protein kinase ABL1 (Homo sapiens), P00519 [Q252H]; test: Binding affinity to human phosphorylated ABL1 Q252H mutant expressed in mammalian expression system assessed as residual binding level at 1 uM by Kinomescan method relative to control
Outline: (§1)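 Kinome-wide selectivity panel run by the KINOMEscan method, with the test compound at a single concentration of 1 μM. Wild-type and mutant kinases were profiled in the same screen.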

[5] = target: BMP-2-inducible protein kinase (Homo sapiens) (UniProt Q9NSY1); test: Binding affinity to wild-type human partial length BIKE (S34 to N329 residues) expressed in bacterial expression system assessed as residual binding level at 1 uM by Kinomescan method relative to control
[6] = target: Tyrosine-protein kinase Fyn (Homo sapiens) (UniProt P06241); test: Binding affinity to wild-type human partial length FYN (T243 to L534 residues) expressed in bacterial expression system assessed as residual binding level at 1 uM by Kinomescan method relative to control
[7] = target: Insulin-like growth factor 1 receptor (Homo sapiens) (UniProt P08069); test: Binding affinity to wild-type human partial length IGF1R (L972 to D1294 residues) expressed in bacterial expression system assessed as residual binding level at 1 uM by Kinomescan method relative to control
[8] = target: Serine/threonine-protein kinase DCLK2 (Homo sapiens) (UniProt Q8N568); test: Binding affinity to wild-type human partial length DCAMKL2 (K273 to V664 residues) expressed in bacterial expression system assessed as residual binding level at 1 uM by Kinomescan method relative to control
[9] = target: Dual specificity protein kinase CLK3 (Homo sapiens) (UniProt P49761); test: Binding affinity to wild-type human full length CLK3 (M1 to R490 residues) expressed in bacterial expression system assessed as residual binding level at 1 uM by Kinomescan method relative to control
[10] = target: Mitogen-activated protein kinase kinase kinase 13 (Homo sapiens) (UniProt O43283); test: Binding affinity to wild-type human full length LZK (M1 to W966 residues) expressed in mammalian expression system assessed as residual binding level at 1 uM by Kinomescan method relative to control
Outline: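 Single-point kinome-wide KINOMEscan binding panel, test compound at 1 μM, run by the provider's standard protocol.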

[11] = target: Activin receptor type-1 (Homo sapiens) (UniProt Q04771); test: Binding affinity to wild-type human ACVR1 (C188 to C509 residues) expressed in bacterial expression system assessed as residual binding level at 1 uM by Kinomescan method relative to control
[12] = target: Interleukin-1 receptor-associated kinase 4 (Homo sapiens) (UniProt Q9NWZ3); test: Binding affinity to wild-type human partial length IRAK4 (M1 to S460 residues) expressed in mammalian expression system assessed as residual binding level at 1 uM by Kinomescan method relative to control
[13] = target: STE20-like serine/threonine-protein kinase (Homo sapiens, UniProt Q9H2G2); test: Binding affinity to wild-type human partial length SLK (S14 to A307 residues) expressed in bacterial expression system assessed as residual binding level at 1 uM by Kinomescan method relative to control
[14] = test system: Tyrosine-protein kinase ABL1 (Homo sapiens), P00519 [F317I]; test: Binding affinity to human phosphorylated ABL1 F317I mutant (S229 to K512 residues) expressed in mammalian expression system assessed as residual binding level at 1 uM by Kinomescan method relative to control; outline: as §1
[15] = target: Tyrosine-protein kinase JAK1 (Homo sapiens) (UniProt P23458); test: Binding affinity to wild-type human partial length JAK1 JH1 catalytic domain (V856 to K1154 residues) expressed in bacterial expression system assessed as residual binding level at 1 uM by Kinomescan method relative to control
[16] = target: Serine/threonine-protein kinase PLK3 (Homo sapiens) (UniProt Q9H4B4); test: Binding affinity to wild-type human partial length PLK3 (A42 to L334 residues) expressed in mammalian expression system assessed as residual binding level at 1 uM by Kinomescan method relative to control
[17] = target: Vascular endothelial growth factor receptor 1 (Homo sapiens) (UniProt P17948); test: Binding affinity to wild-type human partial length FLT1 (R781 to F1239 residues) expressed in bacterial expression system assessed as residual binding level at 1 uM by Kinomescan method relative to control
[18] = target: Protein-tyrosine kinase 6 (Homo sapiens) (UniProt Q13882); test: Binding affinity to wild-type human partial length BRK (L166 to T451 residues) expressed in bacterial expression system assessed as residual binding level at 1 uM by Kinomescan method relative to control
[19] = target: Peripheral plasma membrane protein CASK (Homo sapiens) (UniProt O14936); test: Binding affinity to wild-type human partial length CASK (M1 to H315 residues) expressed in mammalian expression system assessed as residual binding level at 1 uM by Kinomescan method relative to control
[20] = target: Serine/threonine-protein kinase MRCK gamma (Homo sapiens) (UniProt Q6DT37); test: Binding affinity to wild-type human partial length DMPK2 (S46 to S408 residues) expressed in bacterial expression system assessed as residual binding level at 1 uM by Kinomescan method relative to control
[21] = target: Mitogen-activated protein kinase 7 (Homo sapiens) (UniProt Q13164); test: Binding affinity to wild-type human partial length ERK5 (M1 to A409 residues) expressed in bacterial expression system assessed as residual binding level at 1 uM by Kinomescan method relative to control
[22] = target: Leucine-rich repeat serine/threonine-protein kinase 2 (Homo sapiens) (UniProt Q5S007); test: Binding affinity to wild-type human partial length LRRK2 (H970 to E2527 residues) expressed in mammalian expression system assessed as residual binding level at 1 uM by Kinomescan method relative to control
[23] = target: Dual specificity tyrosine-phosphorylation-regulated kinase 2 (Homo sapiens) (UniProt Q92630); test: Binding affinity to wild-type human full length DYRK2 (M1 to S528 residues) expressed in mammalian expression system assessed as residual binding level at 1 uM by Kinomescan method relative to control
[24] = target: Tyrosine-protein kinase Fgr (Homo sapiens) (UniProt P09769); test: Binding affinity to wild-type human partial length FGR (L233 to T529 residues) expressed in bacterial expression system assessed as residual binding level at 1 uM by Kinomescan method relative to control

Chain of Leucine-rich repeat serine/threonine-protein kinase 2 (Homo sapiens) (Q5S007 whole entry, the tested form may be a part): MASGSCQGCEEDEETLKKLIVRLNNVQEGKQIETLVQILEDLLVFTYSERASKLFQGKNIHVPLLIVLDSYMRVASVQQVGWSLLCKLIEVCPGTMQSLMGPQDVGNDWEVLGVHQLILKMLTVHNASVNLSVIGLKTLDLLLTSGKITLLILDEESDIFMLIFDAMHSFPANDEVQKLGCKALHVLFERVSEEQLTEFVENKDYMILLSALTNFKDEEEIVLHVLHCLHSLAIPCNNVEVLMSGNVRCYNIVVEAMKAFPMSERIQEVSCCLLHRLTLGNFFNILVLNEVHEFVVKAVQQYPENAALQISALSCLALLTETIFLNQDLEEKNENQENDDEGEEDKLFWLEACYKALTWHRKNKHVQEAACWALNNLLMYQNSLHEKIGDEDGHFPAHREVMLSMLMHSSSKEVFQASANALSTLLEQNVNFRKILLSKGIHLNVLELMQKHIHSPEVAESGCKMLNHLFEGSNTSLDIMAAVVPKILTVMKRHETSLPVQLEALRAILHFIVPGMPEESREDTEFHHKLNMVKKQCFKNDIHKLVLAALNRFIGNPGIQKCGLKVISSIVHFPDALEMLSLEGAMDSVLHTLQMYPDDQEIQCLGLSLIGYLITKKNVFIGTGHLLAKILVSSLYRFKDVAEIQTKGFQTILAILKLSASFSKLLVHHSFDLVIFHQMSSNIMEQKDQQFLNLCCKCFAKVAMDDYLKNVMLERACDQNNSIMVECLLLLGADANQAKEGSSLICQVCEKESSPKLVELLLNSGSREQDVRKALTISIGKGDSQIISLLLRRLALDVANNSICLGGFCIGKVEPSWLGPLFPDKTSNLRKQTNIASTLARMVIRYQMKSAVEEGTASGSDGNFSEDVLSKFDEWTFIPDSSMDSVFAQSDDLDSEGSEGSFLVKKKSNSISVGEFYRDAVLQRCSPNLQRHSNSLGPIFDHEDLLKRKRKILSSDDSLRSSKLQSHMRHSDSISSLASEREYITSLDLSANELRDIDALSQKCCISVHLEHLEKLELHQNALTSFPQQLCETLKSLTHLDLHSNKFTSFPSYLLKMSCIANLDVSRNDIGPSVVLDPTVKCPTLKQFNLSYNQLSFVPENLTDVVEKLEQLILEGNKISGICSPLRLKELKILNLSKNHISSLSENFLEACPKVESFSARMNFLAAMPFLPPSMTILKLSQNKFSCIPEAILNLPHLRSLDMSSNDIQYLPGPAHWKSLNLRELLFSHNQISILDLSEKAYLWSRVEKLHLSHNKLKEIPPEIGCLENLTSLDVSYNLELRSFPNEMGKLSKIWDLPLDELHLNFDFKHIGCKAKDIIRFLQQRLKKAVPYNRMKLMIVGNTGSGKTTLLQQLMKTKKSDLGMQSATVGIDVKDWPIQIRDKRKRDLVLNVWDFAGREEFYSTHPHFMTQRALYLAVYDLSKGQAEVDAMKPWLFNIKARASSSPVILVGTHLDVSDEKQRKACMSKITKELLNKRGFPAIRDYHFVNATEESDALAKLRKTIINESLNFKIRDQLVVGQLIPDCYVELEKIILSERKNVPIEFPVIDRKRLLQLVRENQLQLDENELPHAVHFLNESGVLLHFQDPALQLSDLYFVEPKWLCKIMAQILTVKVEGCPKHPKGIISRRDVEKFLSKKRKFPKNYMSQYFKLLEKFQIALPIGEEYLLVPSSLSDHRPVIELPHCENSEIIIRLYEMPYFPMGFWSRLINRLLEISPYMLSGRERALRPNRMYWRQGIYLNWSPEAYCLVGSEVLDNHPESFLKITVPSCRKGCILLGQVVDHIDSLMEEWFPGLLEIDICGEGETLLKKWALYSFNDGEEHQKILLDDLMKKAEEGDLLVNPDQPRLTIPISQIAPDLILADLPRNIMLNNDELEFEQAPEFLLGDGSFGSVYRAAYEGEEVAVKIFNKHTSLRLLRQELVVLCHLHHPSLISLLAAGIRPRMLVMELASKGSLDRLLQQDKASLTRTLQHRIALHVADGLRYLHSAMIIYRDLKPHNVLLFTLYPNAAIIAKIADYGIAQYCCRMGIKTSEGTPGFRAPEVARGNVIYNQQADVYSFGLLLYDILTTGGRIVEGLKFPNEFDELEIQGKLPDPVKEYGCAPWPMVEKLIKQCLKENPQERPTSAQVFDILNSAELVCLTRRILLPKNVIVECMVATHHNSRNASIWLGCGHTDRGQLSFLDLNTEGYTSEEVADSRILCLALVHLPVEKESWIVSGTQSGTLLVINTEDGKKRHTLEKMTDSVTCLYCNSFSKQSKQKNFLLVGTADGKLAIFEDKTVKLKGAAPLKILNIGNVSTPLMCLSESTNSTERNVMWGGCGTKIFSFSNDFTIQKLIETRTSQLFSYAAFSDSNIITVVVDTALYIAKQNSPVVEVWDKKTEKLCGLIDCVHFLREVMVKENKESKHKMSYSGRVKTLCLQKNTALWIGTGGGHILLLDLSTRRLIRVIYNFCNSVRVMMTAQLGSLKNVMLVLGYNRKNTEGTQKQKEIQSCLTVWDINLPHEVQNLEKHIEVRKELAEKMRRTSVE
Chain of Mitogen-activated protein kinase 7 (Homo sapiens) (Q13164 2-816 limits assumed): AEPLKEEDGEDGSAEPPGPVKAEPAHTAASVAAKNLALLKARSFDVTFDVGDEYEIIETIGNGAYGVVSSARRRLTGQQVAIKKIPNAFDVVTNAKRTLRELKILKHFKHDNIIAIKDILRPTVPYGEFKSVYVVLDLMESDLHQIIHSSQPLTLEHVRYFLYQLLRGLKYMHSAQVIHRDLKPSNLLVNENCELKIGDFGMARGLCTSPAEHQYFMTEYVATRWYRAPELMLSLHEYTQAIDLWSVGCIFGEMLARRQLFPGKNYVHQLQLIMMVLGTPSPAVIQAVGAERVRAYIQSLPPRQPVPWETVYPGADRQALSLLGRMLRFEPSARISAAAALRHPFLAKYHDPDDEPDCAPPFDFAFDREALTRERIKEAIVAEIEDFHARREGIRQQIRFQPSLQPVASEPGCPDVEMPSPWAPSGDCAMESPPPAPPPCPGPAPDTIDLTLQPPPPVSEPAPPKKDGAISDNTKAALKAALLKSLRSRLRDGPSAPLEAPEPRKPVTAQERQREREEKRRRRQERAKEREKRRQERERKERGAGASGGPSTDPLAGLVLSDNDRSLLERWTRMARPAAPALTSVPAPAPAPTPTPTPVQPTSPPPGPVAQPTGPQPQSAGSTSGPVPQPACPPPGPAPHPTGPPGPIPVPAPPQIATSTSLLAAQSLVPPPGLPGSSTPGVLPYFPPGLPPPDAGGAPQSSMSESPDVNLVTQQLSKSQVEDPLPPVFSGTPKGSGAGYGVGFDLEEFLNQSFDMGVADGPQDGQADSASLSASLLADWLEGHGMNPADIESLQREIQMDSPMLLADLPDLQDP
Chain of Serine/threonine-protein kinase MRCK gamma (Homo sapiens) (Q6DT37 whole entry, the tested form may be a part): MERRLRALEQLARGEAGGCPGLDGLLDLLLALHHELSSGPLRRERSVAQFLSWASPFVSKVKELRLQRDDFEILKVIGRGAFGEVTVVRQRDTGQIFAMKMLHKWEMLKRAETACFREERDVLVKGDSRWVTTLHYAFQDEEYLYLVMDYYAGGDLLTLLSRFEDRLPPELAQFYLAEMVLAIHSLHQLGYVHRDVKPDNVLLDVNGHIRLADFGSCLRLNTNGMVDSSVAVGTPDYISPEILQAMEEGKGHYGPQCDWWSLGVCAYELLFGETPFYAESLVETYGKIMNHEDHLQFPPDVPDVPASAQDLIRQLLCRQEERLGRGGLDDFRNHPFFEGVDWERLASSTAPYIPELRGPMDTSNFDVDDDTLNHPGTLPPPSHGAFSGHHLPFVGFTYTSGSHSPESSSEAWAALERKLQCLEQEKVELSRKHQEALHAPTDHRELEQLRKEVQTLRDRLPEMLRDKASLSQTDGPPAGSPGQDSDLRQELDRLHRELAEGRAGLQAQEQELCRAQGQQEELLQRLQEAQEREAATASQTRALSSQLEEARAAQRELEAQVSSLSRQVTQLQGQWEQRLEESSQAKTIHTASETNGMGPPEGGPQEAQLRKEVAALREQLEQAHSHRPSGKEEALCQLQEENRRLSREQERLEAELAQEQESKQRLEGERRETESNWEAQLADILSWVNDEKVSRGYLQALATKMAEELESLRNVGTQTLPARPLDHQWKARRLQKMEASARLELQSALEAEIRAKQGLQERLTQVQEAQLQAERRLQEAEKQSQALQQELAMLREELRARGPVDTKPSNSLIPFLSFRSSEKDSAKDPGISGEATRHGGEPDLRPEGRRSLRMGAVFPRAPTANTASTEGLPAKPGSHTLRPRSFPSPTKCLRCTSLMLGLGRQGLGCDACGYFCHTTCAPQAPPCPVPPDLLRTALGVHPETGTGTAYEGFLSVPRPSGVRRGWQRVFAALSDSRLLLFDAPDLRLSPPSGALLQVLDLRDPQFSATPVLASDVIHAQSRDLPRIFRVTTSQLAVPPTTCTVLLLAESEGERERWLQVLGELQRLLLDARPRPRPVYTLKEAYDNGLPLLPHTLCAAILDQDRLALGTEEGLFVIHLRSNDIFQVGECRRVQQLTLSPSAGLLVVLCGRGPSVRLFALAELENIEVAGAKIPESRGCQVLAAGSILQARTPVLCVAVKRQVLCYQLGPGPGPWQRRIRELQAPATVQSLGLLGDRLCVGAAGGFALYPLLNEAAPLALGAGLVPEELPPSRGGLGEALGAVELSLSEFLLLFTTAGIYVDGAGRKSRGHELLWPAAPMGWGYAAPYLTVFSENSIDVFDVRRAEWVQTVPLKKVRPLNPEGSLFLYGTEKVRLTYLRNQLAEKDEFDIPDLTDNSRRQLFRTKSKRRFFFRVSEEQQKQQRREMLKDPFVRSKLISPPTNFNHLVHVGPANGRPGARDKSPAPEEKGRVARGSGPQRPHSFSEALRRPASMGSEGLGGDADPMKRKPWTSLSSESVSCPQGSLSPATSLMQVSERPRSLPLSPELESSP

Q: How did the Activity [1] turn out when `C=CC(=O)Nc1cc(Nc2ncc(Cl)c(Nc3ccccc3S(=O)(=O)C(C)C)n2)c(OC)cc1N(C)CCN(C)C` was run?
A: Its Activity is 0%.

Q: What about the Activity [2] of the same compound?
A: Its Activity is 93%.

Q: What about the Activity [3] of the same compound?
A: Its Activity is 45%.

Q: And the Activity [4]?
A: Its Activity is 2.8%.

Q: What about the Activity [5] of the same compound?
A: Its Activity is 92%.

Q: What about the Activity [6] of the same compound?
A: Its Activity is 46%.

Q: What about the Activity [7] of the same compound?
A: The Activity was 0.55%.

Q: What about the Activity [8] of the same compound?
A: The Activity was 14%.

Q: What about the Activity [9] of the same compound?
A: Its Activity is 23%.

Q: And the Activity [10]?
A: The Activity was 73%.

Q: What about the Activity [11] of the same compound?
A: The Activity was 9%.

Q: What about the Activity [12] of the same compound?
A: The Activity was 96%.

Q: What about the Activity [13] of the same compound?
A: The Activity was 0%.

Q: And the Activity [14]?
A: Its Activity is 2.8%.

Q: And the Activity [15]?
A: Its Activity is 78%.

Q: What about the Activity [16] of the same compound?
A: Its Activity is 60%.

Q: What about the Activity [17] of the same compound?
A: The Activity was 47%.

Q: And the Activity [18]?
A: The Activity was 0.4%.

Q: What about the Activity [19] of the same compound?
A: Its Activity is 95%.

Q: And the Activity [20]?
A: The Activity was 91%.

Q: And the Activity [21]?
A: The Activity was 37%.

Q: What about the Activity [22] of the same compound?
A: The Activity was 1.7%.

Q: And the Activity [23]?
A: The Activity was 100%.

Q: What about the Activity [24] of the same compound?
A: The Activity was 57%.
